Experimental data from ChEMBL document CHEMBL1255185, “Substituted 4-amino-1H-pyrazolo[3,4-d]pyrimidines as multi-targeted inhibitors of insulin-like growth factor-1 receptor (IGF1R) and members of ErbB-family receptor kinases” (Bioorg Med Chem Lett, 2010).
The source made the active and inactive calls. The calls are words filed in the database; no cut-off is given here.

Experiments:
[1] = biological target: T1, Insulin-like growth factor 1 receptor (Homo sapiens, UniProt P08069); experiment: Inhibition of IGF1R phosphorylation in human MIAPaCa cells by ELISA; format: cell-based
Method in brief: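 Cellular IGF1R phosphorylation was read out in ELISA format in MiaPaCa human pancreatic carcinoma cells, which express both IGF1R and EGFR.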

[2] = biological target: Epidermal growth factor receptor (Homo sapiens, UniProt P00533); experiment: Inhibition of EGFR phosphorylation in human MIAPaCa cells by ELISA; format: cell-based
[3] = biological target: T1, Insulin-like growth factor 1 receptor; experiment: Inhibition of IGF1R
[4] = biological target: T2, Receptor tyrosine-protein kinase erbB-2 (Homo sapiens, UniProt P04626); experiment: Inhibition of ERBb2 phosphorylation in human BT474 cells by ELISA; format: cell-based, BT-474
Method in brief: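 ErbB2 phosphorylation was read out in ELISA format in BT474 human breast tumour cells, which highly express ErbB2.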

[5] = biological target: T2, Receptor tyrosine-protein kinase erbB-2; experiment: Inhibition of ErbB2
[6] = biological target: Epidermal growth factor receptor (Homo sapiens, UniProt P04626+P00533+Q15303+P21860); experiment: Inhibition of EGFR L858 mutant; format: protein assay
Method in brief: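 Kinase inhibition was measured in a homogeneous time-resolved fluorescence assay. The EGFR enzyme construct carries the L858R activating mutation.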

[7] = Oral bioavailability in C57BL/6 mouse at 10 mg/kg; format: ADME, organism-based; conditions: in vivo
Method in brief: (§1)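 Mouse oral PK used a 10 mg/kg dose. AUC is normalized to dose (per mg/kg), and F is oral bioavailability.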

[8] = Clearance in iv dosed rat; format: ADME, organism-based; conditions: in vivo
[9] = Tmax in po dosed C57BL/6 mouse; format: ADME, organism-based; conditions: in vivo; method in brief: as §1
[10] = tested on: Mus musculus; experiment: Inhibition of AKT phosphorylation in C57BL/6 mouse at 30 mg/kg, iv by Western blotting; format: functional, organism-based; design: dose 30 mg/kg
Method in brief: (§2)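 Female C57BL/6 mice were dosed iv with compound or vehicle; doses of 3, 10, 30 and 60 mg/kg were used. After 1 h, IGF-1 was given iv at 0.5 mg/kg, and mice were sacrificed 10 min later. Lung tissue was homogenized, and p-IGF1R and p-Akt were analyzed by Western blot. Drug levels in plasma and tissues were measured.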

[11] = Clearance in iv dosed C57BL/6 mouse; format: ADME, organism-based; conditions: in vivo
[12] = tested on: Mus musculus; experiment: Dose normalized AUC in po dosed C57BL/6 mouse; format: ADME, organism-based; conditions: in vivo; method in brief: as §1
[13] = tested on: Mus musculus; experiment: Inhibition of IGF1R phosphorylation in C57BL/6 mouse at 30 mg/kg, iv by Western blotting; format: functional; method in brief: as §2
[14] = tested on: Mus musculus; experiment: Dose normalized AUC in iv dosed C57BL/6 mouse; format: ADME, organism-based; conditions: in vivo
Method in brief: (§3)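 Intravenous PK: AUC is normalized to dose and expressed per mg/kg.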

[15] = Oral bioavailability in rat at 5 mg/kg; format: ADME, organism-based; conditions: in vivo
Method in brief: (§4)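 Rat oral PK used a 5 mg/kg dose. AUC is normalized to dose (per mg/kg), and F is oral bioavailability.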

[16] = Tmax in po dosed rat; format: ADME, organism-based; conditions: in vivo; method in brief: as §4
[17] = Cmax in rat at 5 mg/kg, po; format: ADME, organism-based; design: dose 5 mg/kg, route oral; conditions: in vivo; method in brief: as §4
[18] = tested on: Rattus norvegicus; experiment: Dose normalized AUC in iv dosed rat; format: ADME, organism-based; conditions: in vivo; method in brief: as §3
[19] = Half life in iv dosed C57BL/6 mouse; format: ADME, organism-based; conditions: in vivo
[20] = Half life in iv dosed rat; format: ADME, organism-based; conditions: in vivo
[21] = Cmax in C57BL/6 mouse at 10 mg/kg, po; format: ADME, organism-based; design: dose 10 mg/kg, route oral; conditions: in vivo; method in brief: as §1
[22] = tested on: Rattus norvegicus; experiment: Dose normalized AUC in po dosed rat; format: ADME, organism-based; conditions: in vivo; method in brief: as §4

T1 sequence (P08069 31-736 limits assumed): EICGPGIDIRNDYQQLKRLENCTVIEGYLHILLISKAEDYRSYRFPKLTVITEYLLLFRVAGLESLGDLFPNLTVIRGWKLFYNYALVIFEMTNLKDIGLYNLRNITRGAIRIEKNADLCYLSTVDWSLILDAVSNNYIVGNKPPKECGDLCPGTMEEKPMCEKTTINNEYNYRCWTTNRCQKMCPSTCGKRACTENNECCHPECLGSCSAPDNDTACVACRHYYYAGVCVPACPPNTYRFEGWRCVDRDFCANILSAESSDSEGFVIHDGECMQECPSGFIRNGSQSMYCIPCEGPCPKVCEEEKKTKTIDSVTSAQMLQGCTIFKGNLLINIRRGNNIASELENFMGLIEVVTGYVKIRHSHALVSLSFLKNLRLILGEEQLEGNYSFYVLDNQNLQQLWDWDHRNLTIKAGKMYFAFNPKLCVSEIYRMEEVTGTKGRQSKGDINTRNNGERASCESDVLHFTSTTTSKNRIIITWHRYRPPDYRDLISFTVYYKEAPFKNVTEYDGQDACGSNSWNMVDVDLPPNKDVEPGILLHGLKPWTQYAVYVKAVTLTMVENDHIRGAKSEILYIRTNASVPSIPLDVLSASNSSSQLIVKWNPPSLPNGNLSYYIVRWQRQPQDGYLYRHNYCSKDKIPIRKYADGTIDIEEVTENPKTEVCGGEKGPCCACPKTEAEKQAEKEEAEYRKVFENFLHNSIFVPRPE
T1 sequence (P08069 741-1367 limits assumed): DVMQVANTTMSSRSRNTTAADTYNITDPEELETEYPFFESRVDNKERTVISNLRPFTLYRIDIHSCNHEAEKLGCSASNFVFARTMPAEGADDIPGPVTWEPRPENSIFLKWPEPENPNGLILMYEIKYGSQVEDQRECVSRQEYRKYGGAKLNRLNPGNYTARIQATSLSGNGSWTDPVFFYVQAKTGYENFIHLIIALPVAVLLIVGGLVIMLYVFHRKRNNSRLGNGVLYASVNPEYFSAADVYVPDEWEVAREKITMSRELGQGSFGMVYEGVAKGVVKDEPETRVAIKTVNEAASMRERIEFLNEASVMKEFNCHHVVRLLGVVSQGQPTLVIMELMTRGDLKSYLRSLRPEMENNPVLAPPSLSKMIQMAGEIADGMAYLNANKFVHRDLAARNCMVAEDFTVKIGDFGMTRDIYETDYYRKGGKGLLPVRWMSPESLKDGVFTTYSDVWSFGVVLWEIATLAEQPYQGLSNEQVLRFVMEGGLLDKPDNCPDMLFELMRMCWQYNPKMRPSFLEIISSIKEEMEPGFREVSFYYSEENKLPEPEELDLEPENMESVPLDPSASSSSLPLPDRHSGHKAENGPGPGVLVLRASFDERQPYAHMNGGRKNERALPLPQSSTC
Epidermal growth factor receptor (Homo sapiens, UniProt P00533), sequence (P00533 whole entry): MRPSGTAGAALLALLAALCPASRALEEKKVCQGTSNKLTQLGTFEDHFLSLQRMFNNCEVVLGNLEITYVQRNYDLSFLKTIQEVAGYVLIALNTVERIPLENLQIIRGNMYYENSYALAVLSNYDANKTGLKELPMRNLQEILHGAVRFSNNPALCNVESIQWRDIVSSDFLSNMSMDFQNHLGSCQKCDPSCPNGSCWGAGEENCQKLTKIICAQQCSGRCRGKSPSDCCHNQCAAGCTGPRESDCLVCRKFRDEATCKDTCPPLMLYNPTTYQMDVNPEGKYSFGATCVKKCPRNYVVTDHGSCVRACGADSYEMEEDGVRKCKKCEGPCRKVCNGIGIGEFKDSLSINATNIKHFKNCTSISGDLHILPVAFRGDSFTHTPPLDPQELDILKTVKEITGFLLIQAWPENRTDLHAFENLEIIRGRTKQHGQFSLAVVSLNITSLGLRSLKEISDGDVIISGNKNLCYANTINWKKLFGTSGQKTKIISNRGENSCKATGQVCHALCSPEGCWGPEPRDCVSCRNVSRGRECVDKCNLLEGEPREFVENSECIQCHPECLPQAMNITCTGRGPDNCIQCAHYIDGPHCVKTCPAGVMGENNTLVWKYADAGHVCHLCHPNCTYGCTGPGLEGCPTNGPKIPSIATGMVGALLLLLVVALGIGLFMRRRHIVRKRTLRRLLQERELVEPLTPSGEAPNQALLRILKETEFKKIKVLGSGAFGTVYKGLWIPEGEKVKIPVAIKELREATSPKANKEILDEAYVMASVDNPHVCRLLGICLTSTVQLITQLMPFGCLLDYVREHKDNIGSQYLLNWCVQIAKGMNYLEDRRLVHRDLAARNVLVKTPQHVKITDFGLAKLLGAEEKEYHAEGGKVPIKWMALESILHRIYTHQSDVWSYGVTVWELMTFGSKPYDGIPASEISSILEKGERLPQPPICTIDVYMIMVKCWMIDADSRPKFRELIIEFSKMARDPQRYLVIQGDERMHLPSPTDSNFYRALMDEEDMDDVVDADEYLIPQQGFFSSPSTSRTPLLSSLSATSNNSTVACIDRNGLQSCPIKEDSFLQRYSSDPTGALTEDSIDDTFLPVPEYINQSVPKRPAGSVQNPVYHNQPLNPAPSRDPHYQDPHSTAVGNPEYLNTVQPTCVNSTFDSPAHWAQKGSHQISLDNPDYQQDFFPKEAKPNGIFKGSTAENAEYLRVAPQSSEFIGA
T2 sequence (P04626 whole entry): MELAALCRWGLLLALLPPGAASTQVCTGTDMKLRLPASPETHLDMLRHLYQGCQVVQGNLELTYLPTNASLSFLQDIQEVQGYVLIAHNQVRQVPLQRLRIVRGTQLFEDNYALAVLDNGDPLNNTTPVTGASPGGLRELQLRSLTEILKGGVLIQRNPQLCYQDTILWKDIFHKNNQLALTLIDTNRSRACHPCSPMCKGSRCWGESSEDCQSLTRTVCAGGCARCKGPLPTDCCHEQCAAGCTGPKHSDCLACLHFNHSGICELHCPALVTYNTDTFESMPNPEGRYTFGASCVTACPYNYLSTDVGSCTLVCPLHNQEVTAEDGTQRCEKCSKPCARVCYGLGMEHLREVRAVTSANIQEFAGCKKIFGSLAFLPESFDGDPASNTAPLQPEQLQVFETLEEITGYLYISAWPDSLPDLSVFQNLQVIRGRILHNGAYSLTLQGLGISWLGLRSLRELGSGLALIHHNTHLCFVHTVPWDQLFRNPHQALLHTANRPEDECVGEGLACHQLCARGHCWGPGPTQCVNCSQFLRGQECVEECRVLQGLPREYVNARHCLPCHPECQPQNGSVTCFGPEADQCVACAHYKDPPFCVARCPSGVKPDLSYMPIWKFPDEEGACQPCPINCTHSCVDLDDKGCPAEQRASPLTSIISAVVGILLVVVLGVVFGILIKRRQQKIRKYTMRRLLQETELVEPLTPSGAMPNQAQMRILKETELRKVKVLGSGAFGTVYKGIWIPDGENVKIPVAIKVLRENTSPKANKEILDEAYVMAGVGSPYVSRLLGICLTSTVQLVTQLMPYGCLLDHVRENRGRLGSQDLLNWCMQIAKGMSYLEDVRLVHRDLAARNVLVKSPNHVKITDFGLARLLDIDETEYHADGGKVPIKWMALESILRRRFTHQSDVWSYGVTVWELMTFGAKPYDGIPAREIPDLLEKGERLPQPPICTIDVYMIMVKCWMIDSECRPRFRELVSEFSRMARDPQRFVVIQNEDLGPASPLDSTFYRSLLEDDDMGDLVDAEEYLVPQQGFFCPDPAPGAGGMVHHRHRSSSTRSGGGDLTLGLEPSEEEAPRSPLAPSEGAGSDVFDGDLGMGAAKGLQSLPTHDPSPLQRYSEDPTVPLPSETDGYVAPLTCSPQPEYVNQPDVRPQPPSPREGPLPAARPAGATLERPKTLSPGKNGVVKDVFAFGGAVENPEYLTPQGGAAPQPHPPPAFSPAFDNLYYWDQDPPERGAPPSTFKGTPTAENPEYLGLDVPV

## CN1CCN([C@H]2CC[C@H](n3nc(-c4ccc(Nc5nc6cccc(Cl)c6o5)c(F)c4)c4c(N)ncnc43)CC2)CC1
[1]
  IC50: 87 nM
[2]
  EC50: > 1000 nM
  IC50: 2880 nM
[3]
  IC50: 7.5 nM
[4]
  IC50: 362 nM
[5]
  IC50: 16 nM
[6]
  IC50: 37 nM

## Cc1cc(-c2nn([C@H]3CC[C@H](N4CCN(C)CC4)CC3)c3ncnc(N)c23)ccc1Nc1nc2cccc(Cl)c2o1
[3]
  IC50: 196 nM
[6]
  IC50: 156 nM

## Cc1cc(C)c2oc(Nc3ccc(-c4nn([C@H]5CC[C@@H](N6CCN(C)CC6)CC5)c5ncnc(N)c45)cc3F)nc2c1
[3]
  IC50: 160 nM
[5]
  IC50: 4030 nM
[6]
  IC50: 2270 nM

## CN1CCN([C@H]2CC[C@H](n3nc(-c4ccc(Nc5nc6cccc(Cl)c6o5)c(Cl)c4)c4c(N)ncnc43)CC2)CC1
[3]
  IC50: 49 nM
[5]
  IC50: 29 nM
[6]
  IC50: 63 nM

## CC(C)N1CCC(N2CCC(n3nc(-c4ccc(Nc5nc6cccc(Cl)c6o5)cc4)c4c(N)ncnc43)CC2)CC1
[3]
  IC50: 115 nM
[5]
  IC50: 15.1 nM
[6]
  IC50: 97 nM

## CN1CCN([C@H]2CC[C@@H](n3nc(-c4ccc(Nc5nc6cccc(C#N)c6o5)cc4)c4c(N)ncnc43)CC2)CC1
[3]
  IC50: 113 nM
[6]
  IC50: 2810 nM

## CN1CCN([C@H]2CC[C@H](n3nc(-c4ccc(Nc5nc6cccc(Cl)c6o5)cc4Cl)c4c(N)ncnc43)CC2)CC1
[3]
  IC50: 4.1 nM
[5]
  IC50: 15.4 nM

## COCCCN1CCN([C@H]2CC[C@H](n3nc(-c4ccc(Nc5nc6cccc(Cl)c6o5)cc4)c4c(N)ncnc43)CC2)CC1
[3]
  IC50: 72.4 nM
[5]
  IC50: 21.5 nM
[6]
  IC50: 108 nM

## CN1CCN([C@H]2CC[C@H](n3nc(-c4ccc(Nc5nc6cccc(Cl)c6o5)cc4)c4c(N)ncnc43)CC2)CC1
[7]
  bioavailability: 20%
[1]
  IC50: 207 nM
[8]
  clearance: 15.2 mL/min/kg
[9]
  Tmax: 3 h
[10]
  inhibition: Active
[2]
  EC50: > 1000 nM
  IC50: 2300 nM
[3]
  IC50: 12.5 nM
[11]
  clearance: 31.8 mL/min/kg
[12]
  AUC: 190 ng·h/mL
[13]
  inhibition in vivo at 30 mg/kg: 50%
[14]
  AUC: 940 ng·h/mL
[4]
  IC50: 340 nM
[15]
  bioavailability: 30%
[16]
  Tmax: 8 h
[17]
  Cmax: 160 nM
[18]
  AUC: 1260 ng·h/mL
[19]
  half-life: 2.4 h
[20]
  half-life: 8.4 h
[21]
  Cmax: 170 nM
[22]
  AUC: 380 ng·h/mL
[5]
  IC50: 7.5 nM
[6]
  IC50: 31.5 nM

## CN1CCN([C@H]2C[C@@H](c3nc(-c4ccc5ccc(-c6ccccc6)nc5c4)c4c(N)nccn43)C2)CC1
[1]
  IC50: 65 nM
[2]
  IC50: > 30000 nM
[4]
  IC50: > 30000 nM

## CN1CCN([C@H]2CC[C@@H](n3nc(-c4ccc(Nc5nc6cccc(Cl)c6o5)c(F)c4)c4c(N)ncnc43)CC2)CC1
[3]
  IC50: 72 nM
[5]
  IC50: 1350 nM
[6]
  IC50: 852 nM

## COCCCN1CCC(N2CCC(n3nc(-c4ccc(Nc5nc6cccc(Cl)c6o5)cc4)c4c(N)ncnc43)CC2)CC1
[3]
  IC50: 283 nM
[5]
  IC50: 13.8 nM
[6]
  IC50: 264 nM

## CN1CCN([C@H]2CC[C@@H](n3nc(-c4ccc(Nc5nc6cc(Cl)ccc6o5)c(F)c4)c4c(N)ncnc43)CC2)CC1
[3]
  IC50: 415 nM
[6]
  IC50: 1470 nM

## COC(=O)c1cccc2nc(Nc3ccc(-c4nn([C@H]5CC[C@@H](N6CCN(C)CC6)CC5)c5ncnc(N)c45)cc3)oc12
[3]
  IC50: 179 nM
[6]
  IC50: 3590 nM

## Cc1cc(Cl)c2oc(Nc3ccc(-c4nn([C@H]5CC[C@@H](N6CCN(C)CC6)CC5)c5ncnc(N)c45)cc3)nc2c1
[3]
  IC50: 348 nM
[5]
  IC50: 5230 nM
[6]
  IC50: 1130 nM

## CC(C)N1CCN([C@H]2CC[C@@H](n3nc(-c4ccc(Nc5nc6cccc(Cl)c6o5)cc4)c4c(N)ncnc43)CC2)CC1
[3]
  IC50: 174 nM
[5]
  IC50: 62 nM
[6]
  IC50: 322 nM

## CN1CCN([C@H]2CC[C@@H](n3nc(-c4ccc(Nc5nc6cc(Cl)cc(Cl)c6o5)cc4)c4c(N)ncnc43)CC2)CC1
[3]
  IC50: 584 nM
[6]
  IC50: 639 nM

## Cc1cc(Br)c2oc(Nc3ccc(-c4cn([C@H]5CC[C@@H](N6CCN(C)CC6)CC5)c5ncnc(N)c45)cc3F)nc2c1
[3]
  IC50: 94 nM
[5]
  IC50: > 62500 nM
[6]
  IC50: 1450 nM

## CN1CCN([C@H]2CC[C@@H](n3nc(-c4ccc(Nc5nc6ccccc6o5)cc4)c4c(N)ncnc43)CC2)CC1
[3]
  IC50: 810 nM
[6]
  IC50: 1660 nM

## CC(C)N1CCN([C@H]2CC[C@H](n3nc(-c4ccc(Nc5nc6cccc(Cl)c6o5)cc4)c4c(N)ncnc43)CC2)CC1
[3]
  IC50: 45.1 nM
[5]
  IC50: 9.8 nM
[6]
  IC50: 53.7 nM

## CN(C)C(=O)CN1CCN([C@H]2CC[C@H](n3nc(-c4ccc(Nc5nc6cccc(Cl)c6o5)cc4)c4c(N)ncnc43)CC2)CC1
[3]
  IC50: 126 nM
[5]
  IC50: 21.5 nM
[6]
  IC50: 1840 nM

## COCCCN1CCN([C@H]2CC[C@@H](n3nc(-c4ccc(Nc5nc6cccc(Cl)c6o5)cc4)c4c(N)ncnc43)CC2)CC1
[3]
  IC50: 424 nM
[5]
  IC50: 397 nM
[6]
  IC50: 874 nM

## CN1CCC(N2CCC(n3nc(-c4ccc(Nc5nc6cccc(Cl)c6o5)cc4)c4c(N)ncnc43)CC2)CC1
[3]
  IC50: 108 nM
[5]
  IC50: 14.5 nM
[6]
  IC50: 99 nM

## CN1CCN([C@H]2CC[C@@H](n3nc(-c4ccc(Nc5nc6cccc(Cl)c6o5)cc4)c4c(N)ncnc43)CC2)CC1
[3]
  IC50: 77 nM
[5]
  IC50: 200 nM
[6]
  IC50: 393 nM

## Nc1ncnc2c1c(-c1ccc(Nc3nc4cccc(Cl)c4o3)cc1)nn2[C@H]1CC[C@H](N2CCOCC2)CC1
[3]
  IC50: 42 nM
[5]
  IC50: 334 nM
[6]
  IC50: 1020 nM

## Cc1cc(Nc2nc3cccc(Cl)c3o2)ccc1-c1nn([C@H]2CC[C@H](N3CCN(C)CC3)CC2)c2ncnc(N)c12
[3]
  IC50: 22 nM
[5]
  IC50: 478 nM
[6]
  IC50: 530 nM
